Compound activity: PubChem, Broad Institute
HIV Env fusion – inhibitors of HIV Env-mediated cell fusion | inhibition, % at 12.3 µM | HeLa-JRFL Env/CEM21 cell fusion, luciferase | actives 1.1% (n = 360,000);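 active means mean replicate inhibition score of at least 50 and every replicate individually at or above 50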
FN deposit inh – fibronectin deposition inhibition; actives 0.086% (n = 350,000); inhibition, % at 12.6 µM; AH1F fibroblasts, Alexa488-fibronectin deposition fluorescence, overnight; AID 743247;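 active means mean inhibition across replicates of 30% or more, regardless of how many single replicates reach that level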
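Material: AH1F fibroblast monolayer depositing Alexa488-labelled fibronectin into matrix / Amount: 10000 AH1F cells per well / Signal: fluorescence 485/525 nm / Medium: DMEM, 2% serum / Compound: single dose, pinned / Incubation: 1 h cell adhesion before compound, then overnight fibronectin incubation / Reagent: Alexa488-FN, 24 nM final / Read-out: inhibition of fibronectin deposition signal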
PDI inh – inhibitors of human protein disulfide isomerase | PDI insulin aggregation turbidity, A650, 90 min | inhibition, % at 10 µM | actives 0.052% (n = 350,000);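 active means mean inhibition across replicates of 30% or more, whatever share of single replicates reach that level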
ERp5 inh – blocks human ERp5 reductase activity on insulin. ERp5 insulin aggregation, absorbance 650 nm, 90 min. inhibition, % at 9.99 µM. actives 0.05% (n = 350,000);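 active means mean replicate inhibition above about 25%, with every replicate also reaching it, limit read from the data, passing the limit was not always enough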
Target sequence (Q15084 whole entry, looked up): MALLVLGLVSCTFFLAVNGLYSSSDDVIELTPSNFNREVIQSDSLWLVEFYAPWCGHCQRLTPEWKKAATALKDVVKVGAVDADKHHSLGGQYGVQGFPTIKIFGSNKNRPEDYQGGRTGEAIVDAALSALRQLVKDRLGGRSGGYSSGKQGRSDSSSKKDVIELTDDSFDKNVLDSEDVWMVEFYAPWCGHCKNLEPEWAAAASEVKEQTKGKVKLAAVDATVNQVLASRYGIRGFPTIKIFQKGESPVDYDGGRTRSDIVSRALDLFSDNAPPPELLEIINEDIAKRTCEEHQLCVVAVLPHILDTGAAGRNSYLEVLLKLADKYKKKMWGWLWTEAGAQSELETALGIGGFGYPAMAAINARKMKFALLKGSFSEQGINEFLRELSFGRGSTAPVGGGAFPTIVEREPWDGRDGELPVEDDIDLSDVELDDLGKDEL
GSIS activator – GLuc luminescence reporter in INS-1E cells, primary screen for activators of glucose-dependent secretion of insulin. INS-1E GLuc reporter insulin secretion, 2-3 h. activation, % at 16.6 µM. actives 0.61% (n = 370,000). AID 743287;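 active means lowest replicate activation of at least 40%, so every replicate reaches that level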
Each line names hits and unclear results; the compound was inactive in the other large screens; [ ] = remark or other dose. Hits are enriched below; roughly 1.4% of the tested compounds scored in any of these assays.

Cc1cccc(/C=C2\Sc3ccc(C(=O)NCC4CCCO4)cc3N(C)C2=O)c1 (stereo not given)	none
Cc1c(C(=O)NCc2ccc(F)cc2)c(-c2ccccc2)nn1-c1ccccc1	none (no result: ERp5 inh, GSIS activator)
COc1ccc(-c2csc(NC(=O)CSCc3c(C)noc3C)n2)cc1OC	none
CCOC(=O)Cn1nnnc1CN(CCc1ccccc1)Cc1cc2cc(CC)ccc2[nH]c1=O	HIV Env fusion 119.0 (no result: ERp5 inh)
C[C@@H]1CN([C@H](C)CO)C(=O)c2cc(C3=CCCCC3)cnc2O[C@H]1CN(C)Cc1ccncc1	none (no result: FN deposit inh, PDI inh)
CC1C(=O)N(Cc2ccc([N+](=O)[O-])cc2)c2ccccc2N1C(=O)c1c(F)cccc1F (stereo not given)	HIV Env fusion 78
C/C=C/c1ccc(OCCOc2cc(C=O)ccc2OC)c(OC)c1	none (no result: HIV Env fusion, ERp5 inh)
CO[C@@H]1CN(C)C(=O)c2ccc(NC(=O)C3CC3)cc2OC[C@H](C)N(C(=O)C2CCCCC2)C[C@@H]1C	none (no result: PDI inh)
Cc1cccc(Oc2ccc(NS(=O)(=O)c3ccc(C)c(C(=O)O)c3)cc2)c1	ERp5 inh 26.1
CCOC(=O)C1(Cc2ccccc2)CCCN(CCO)C1 (stereo not given)	none
COC(=O)C[C@H]1CC[C@H]2[C@H](COc3ccc(NC(=O)Nc4cc(C)cc(C)c4)cc3C(=O)N2C)O1	none (no result: PDI inh)
COc1cc(CNC(C)(C)CO)cc(Br)c1OCc1ccc(Cl)cc1	none (no result: HIV Env fusion, ERp5 inh)
COn1c(SCc2ccc(C)cc2C)nc2ccccc2c1=O	HIV Env fusion 57.3 (no result: ERp5 inh, GSIS activator)
C[C@H](CO)N1C[C@H](C)[C@H](CN(C)C(=O)Nc2cccc3ccccc23)OCCCC[C@H](C)Oc2ccc(NC(=O)CCCN(C)C)cc2C1=O	none (no result: FN deposit inh, PDI inh)
COc1ccc(OCC(=O)Nc2ccccc2-c2ccccc2)cc1	none (no result: FN deposit inh)
O=C(C[C@H]1CC[C@@H]2[C@H](COC[C@@H](O)CN2C(=O)Nc2ccccc2)O1)NC1Cc2ccccc2C1	none (no result: HIV Env fusion, PDI inh)
CC(NC(=O)COC(=O)c1ccccc1Nc1ccccc1)c1ccccc1 (stereo not given)	GSIS activator 84.7 (no result: HIV Env fusion, FN deposit inh, ERp5 inh)
Cc1ccc(OCC(=O)NC(C)c2ccccc2)cc1 (stereo not given)	GSIS activator 46.9
Cc1onc(C(=O)N2CCN(C(c3ccccc3)c3ccccc3)CC2)c1[N+](=O)[O-]	none (no result: PDI inh)
C[C@H]1CN([C@@H](C)CO)C(=O)c2cc(NC(=O)Nc3ccc(F)cc3)ccc2O[C@@H]1CN(C)C(=O)Nc1ccccc1	none (no result: FN deposit inh, PDI inh)
CN(C)CCNC(=O)c1cccc(-c2cnc3c(NC=O)cc(-c4cc(F)c(F)c(F)c4)cn23)c1	none
CN(C)C(=O)c1cccc(-c2ccccc2[C@@H]2[C@@H](CO)N(C(=O)C3CCCC3)[C@H]2C#N)c1	none (no result: HIV Env fusion, PDI inh)
NCCCCCc1cn([C@@H](CCC(=O)O)C(=O)NCCCCCCCCCCC(=O)N2CCNCC2)nn1	none
COC(=O)c1ccc(OC)c(CSc2nnc(COc3ccccc3)o2)c1	none (no result: FN deposit inh)
C[C@@]12C(=O)N(CCc3c[nH]c4ccccc34)CC(=O)N1[C@H]1c3ccccc3OC[C@@H]1[C@@H]2c1ccccc1	HIV Env fusion 82.3
CCOC(=O)C1=C(C)N(C[C@@H]2CC[C@@H](Cc3ccc(-c4ccccc4)cc3)O2)C(=O)NC1c1ccc(-c2ccccc2)cc1 (stereo not given in full)	HIV Env fusion 72 (no result: FN deposit inh)
C[C@H](NC(=O)[C@H]1[C@H](CO)[C@H]2Cn3c(ccc(-c4cccnc4)c3=O)[C@@H]1N2C)c1ccccc1	none (no result: HIV Env fusion, FN deposit inh, PDI inh)
C[C@@H]1CCCCO[C@@H](CN(C)C(=O)Cc2ccccc2)[C@H](C)CN([C@@H](C)CO)C(=O)c2cc(NC(=O)NC3CCCCC3)ccc2O1	none (no result: FN deposit inh, PDI inh, ERp5 inh)
COc1ccc(C(=O)CSC2=C(C#N)C3(CCCCC3)C(C#N)=C(N)N2)cc1	HIV Env fusion 76.3 (no result: ERp5 inh)
CCC(Sc1nc2ccsc2c(=O)n1-c1ccc(Cl)c(C)c1)C(=O)NCc1ccco1 (stereo not given)	HIV Env fusion 65.4 (no result: ERp5 inh)
Cc1cc(C)c(S(=O)(=O)N2CCCCC2)cc1N(C)S(=O)(=O)c1ccc(Cl)cc1	HIV Env fusion 95.4 (no result: ERp5 inh, GSIS activator)
CC(C)(C)c1ccc(-c2noc(CCC(N)=O)n2)cc1	HIV Env fusion 100.1
CC(=O)NCCc1nc2ccccc2n1CCOc1ccccc1	none
CCn1nc(C(=O)Nc2ccc3nc(C)sc3c2)c2ccccc2c1=O	GSIS activator 52.6 (no result: ERp5 inh)
COc1ccc(CCN2C(=O)C=CC2=O)cc1OC	GSIS activator 205
O=C(NCCN1CCN(C(=O)c2cccc(Br)c2)CC1)C(=O)NCc1ccccc1	none
O=C(NCCCN1CCc2ccccc2C1)Nc1ccc(Cl)cc1	HIV Env fusion 78.7 (no result: ERp5 inh, GSIS activator)
CCOC(=O)c1cccc(NC(=O)CSc2nc3cccnc3n2C)c1	HIV Env fusion 62 (no result: ERp5 inh, GSIS activator)
O=C(O)c1cccc(NC(=O)c2ccccc2)c1	none
C[C@@H]1CN([C@H](C)CO)C(=O)c2cc(NC(=O)c3ccccc3)ccc2O[C@@H](C)CCCCO[C@H]1CN(C)C(=O)c1ccccc1	none (no result: PDI inh)
CC(=O)c1cccc(NC(=O)Nc2ccc(C(=O)N3CCOCC3)cc2)c1	HIV Env fusion 63.1 (no result: ERp5 inh)
CCOc1ccc(NC(=O)Nc2cccc(C(=O)O)c2)cc1	HIV Env fusion 63.5
N#CC(C(=O)c1ccco1)c1ccccn1 (stereo not given)	GSIS activator 42.5 (no result: ERp5 inh)
C[C@H](CO)N1C[C@H](C)[C@H](CN(C)C(=O)Nc2ccc(F)cc2)Oc2ccc(NS(=O)(=O)c3ccc(F)cc3)cc2CC1=O	none (no result: FN deposit inh, PDI inh)
Cc1ccccc1C(=O)N1CCC(C(=O)N2CCN(c3ncccn3)CC2)CC1	none
C[C@H]1CN([C@@H](C)CO)C(=O)Cc2cc(NC(=O)CCN3CCOCC3)ccc2O[C@@H]1CN(C)Cc1ccc(Cl)c(Cl)c1	none (no result: HIV Env fusion, FN deposit inh, PDI inh)
Cc1ccc(C(=O)NCc2ccccn2)cc1S(=O)(=O)N1CCCCC1	HIV Env fusion 90.2 (no result: FN deposit inh)
COCC(=O)N[C@H]1CC[C@@H](CC(=O)N2CCCCC2)O[C@H]1CO	none (no result: PDI inh)
Cc1ccc(-c2nnc(SCC(=O)Nc3ccccc3F)o2)cc1	HIV Env fusion 65.7 (no result: PDI inh)
COc1cccc(CN2CC(C(=O)N(C)Cc3ccc(C)cc3)CCC2=O)c1 (stereo not given)	HIV Env fusion 58
COc1ccc(-c2nn3c(-c4ccco4)nnc3s2)cc1OC	none (no result: ERp5 inh, GSIS activator)
COc1ccc(C2=Nn3c(nnc3-c3ccccc3OC)SC2)cc1OC1CCOC1 (stereo not given)	GSIS activator 56.3
COc1ccc(/C=N/NC(=O)Cn2nnc3ccccc32)cc1OC	GSIS activator 70.5
CC(/C=C/c1ccco1)=N/NC(=O)CNc1ccccc1C	none
